Data from ChEMBL document CHEMBL4689842, “EUbOPEN Chemogenomics Library wave 1” (2021).

System: Fibroblast
Experiment: Multiplex assay against human fibroblast
Type: toxicity, cell-based
How it was run: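 Tubulin, mitochondrial-mass and membrane-permeability phenotypes are per cents of healthy-nucleus cells. Cells were gated by CellPathfinder machine learning into Hoechst high-intensity objects or normal cells, normal cells into healthy, pyknosed or fragmented nuclei, and pyknosed cells into mitotic or apoptotic. Before that, live cells stained at seeding with Hoechst33342, BioTracker Green Microtubule Cytoskeleton Dye, MitoTracker Red and Annexin V Alexa Fluor 680 were imaged on a CQ1 microscope at 37°C and 5% CO2 after compound addition.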

[1] = 12 h, 1 µM, compound concentration 1 uM, replicate 1
[2] = 12 h, 1 µM, compound concentration 1 uM, replicate 2
[3] = 12 h, 10 µM, compound concentration 10 uM, replicate 1
[4] = 12 h, 10 µM, compound concentration 10 uM, replicate 2
[5] = 24 h, 1 µM, compound concentration 1 uM, replicate 1
[6] = 24 h, 1 µM, compound concentration 1 uM, replicate 2
[7] = 24 h, 10 µM, compound concentration 10 uM, replicate 1
[8] = 24 h, 10 µM, compound concentration 10 uM, replicate 2
[9] = 48 h, 1 µM, compound concentration 1 uM, replicate 1
[10] = 48 h, 1 µM, compound concentration 1 uM, replicate 2
[11] = 48 h, 10 µM, compound concentration 10 uM, replicate 1
[12] = 48 h, 10 µM, compound concentration 10 uM, replicate 2

CC(C)c1noc(N2CCC(COc3ccc(-c4ccc(S(C)(=O)=O)cc4)nc3)CC2)n1 [GSK-1292263]
Population Apoptotic (%) [1]: 65%
Population Fragmented Nuclei (%) [1]: 28%
Population Healthy Nuclei (%) [1]: 45%
Population Hoechst High Intensity Objects (%) [1]: 12%
Population Membrane Permeable-Phenotype (%) [1]: 21%
Population Mitochondria Different-Phenotype (%) [1]: 15%
Population Mitotic Cells (%) [1]: 34%
Population Normal (%) [1]: 87%
Population Pyknosed Nuclei (%) [1]: 25%
Population Tubulin-Different-Phenotype (%) [1]: 49%
Total Cell Count [1]: 128
Population Apoptotic (%) [2]: 50%
Population Fragmented Nuclei (%) [2]: 12%
Population Healthy Nuclei (%) [2]: 85%
Population Hoechst High Intensity Objects (%) [2]: 2%
Population Membrane Permeable-Phenotype (%) [2]: 3%
Population Mitochondria Different-Phenotype (%) [2]: 4%
Population Mitotic Cells (%) [2]: 50%
Population Normal (%) [2]: 97%
Population Pyknosed Nuclei (%) [2]: 2%
Population Tubulin-Different-Phenotype (%) [2]: 9%
Total Cell Count [2]: 89
Population Apoptotic (%) [3]: 52%
Population Fragmented Nuclei (%) [3]: 21%
Population Healthy Nuclei (%) [3]: 45%
Population Hoechst High Intensity Objects (%) [3]: 5%
Population Membrane Permeable-Phenotype (%) [3]: 24%
Population Mitochondria Different-Phenotype (%) [3]: 5%
Population Mitotic Cells (%) [3]: 48%
Population Normal (%) [3]: 94%
Population Pyknosed Nuclei (%) [3]: 33%
Population Tubulin-Different-Phenotype (%) [3]: 49%
Total Cell Count [3]: 160
Population Apoptotic (%) [4]: 42%
Population Fragmented Nuclei (%) [4]: 5%
Population Healthy Nuclei (%) [4]: 83%
Population Membrane Permeable-Phenotype (%) [4]: 3%
Population Mitochondria Different-Phenotype (%) [4]: 10%
Population Mitotic Cells (%) [4]: 57%
Population Pyknosed Nuclei (%) [4]: 10%
Population Tubulin-Different-Phenotype (%) [4]: 15%
Total Cell Count [4]: 76
Population Apoptotic (%) [5]: 38%
Population Fragmented Nuclei (%) [5]: 27%
Population Healthy Nuclei (%) [5]: 39%
Population Hoechst High Intensity Objects (%) [5]: 8%
Population Membrane Permeable-Phenotype (%) [5]: 39%
Population Mitochondria Different-Phenotype (%) [5]: 12%
Population Mitotic Cells (%) [5]: 61%
Population Normal (%) [5]: 91%
Population Pyknosed Nuclei (%) [5]: 33%
Population Tubulin-Different-Phenotype (%) [5]: 75%
Total Cell Count [5]: 112
Population Apoptotic (%) [6]: 0%
Population Fragmented Nuclei (%) [6]: 14%
Population Healthy Nuclei (%) [6]: 83%
Population Hoechst High Intensity Objects (%) [6]: 2%
Population Membrane Permeable-Phenotype (%) [6]: 2%
Population Mitochondria Different-Phenotype (%) [6]: 10%
Population Mitotic Cells (%) [6]: 100%
Population Normal (%) [6]: 97%
Population Pyknosed Nuclei (%) [6]: 2%
Population Tubulin-Different-Phenotype (%) [6]: 13%
Total Cell Count [6]: 103
Population Apoptotic (%) [7]: 52%
Population Fragmented Nuclei (%) [7]: 20%
Population Healthy Nuclei (%) [7]: 45%
Population Hoechst High Intensity Objects (%) [7]: 10%
Population Membrane Permeable-Phenotype (%) [7]: 23%
Population Mitochondria Different-Phenotype (%) [7]: 4%
Population Mitotic Cells (%) [7]: 47%
Population Normal (%) [7]: 89%
Population Pyknosed Nuclei (%) [7]: 34%
Population Tubulin-Different-Phenotype (%) [7]: 70%
Total Cell Count [7]: 178
Population Apoptotic (%) [8]: 36%
Population Fragmented Nuclei (%) [8]: 7%
Population Healthy Nuclei (%) [8]: 79%
Population Hoechst High Intensity Objects (%) [8]: 4%
Population Membrane Permeable-Phenotype (%) [8]: 7%
Population Mitochondria Different-Phenotype (%) [8]: 12%
Population Mitotic Cells (%) [8]: 63%
Population Normal (%) [8]: 95%
Population Pyknosed Nuclei (%) [8]: 13%
Population Tubulin-Different-Phenotype (%) [8]: 7%
Total Cell Count [8]: 91
Population Apoptotic (%) [9]: 35%
Population Fragmented Nuclei (%) [9]: 29%
Population Healthy Nuclei (%) [9]: 54%
Population Hoechst High Intensity Objects (%) [9]: 12%
Population Membrane Permeable-Phenotype (%) [9]: 33%
Population Mitochondria Different-Phenotype (%) [9]: 8%
Population Mitotic Cells (%) [9]: 64%
Population Normal (%) [9]: 88%
Population Pyknosed Nuclei (%) [9]: 15%
Population Tubulin-Different-Phenotype (%) [9]: 50%
Total Cell Count [9]: 100
Population Apoptotic (%) [10]: 0%
Population Fragmented Nuclei (%) [10]: 26%
Population Healthy Nuclei (%) [10]: 73%
Population Hoechst High Intensity Objects (%) [10]: 8%
Population Membrane Permeable-Phenotype (%) [10]: 21%
Population Mitochondria Different-Phenotype (%) [10]: 2%
Population Mitotic Cells (%) [10]: 0%
Population Normal (%) [10]: 91%
Population Pyknosed Nuclei (%) [10]: 0%
Population Tubulin-Different-Phenotype (%) [10]: 48%
Total Cell Count [10]: 70
Population Apoptotic (%) [11]: 44%
Population Fragmented Nuclei (%) [11]: 27%
Population Healthy Nuclei (%) [11]: 54%
Population Hoechst High Intensity Objects (%) [11]: 14%
Population Membrane Permeable-Phenotype (%) [11]: 29%
Population Mitochondria Different-Phenotype (%) [11]: 4%
Population Mitotic Cells (%) [11]: 55%
Population Normal (%) [11]: 85%
Population Pyknosed Nuclei (%) [11]: 18%
Population Tubulin-Different-Phenotype (%) [11]: 69%
Total Cell Count [11]: 184
Population Apoptotic (%) [12]: 66%
Population Fragmented Nuclei (%) [12]: 21%
Population Healthy Nuclei (%) [12]: 74%
Population Hoechst High Intensity Objects (%) [12]: 9%
Population Membrane Permeable-Phenotype (%) [12]: 28%
Population Mitochondria Different-Phenotype (%) [12]: 0%
Population Mitotic Cells (%) [12]: 33%
Population Normal (%) [12]: 90%
Population Pyknosed Nuclei (%) [12]: 4%
Population Tubulin-Different-Phenotype (%) [12]: 59%
Total Cell Count [12]: 77
